Reference: ChEMBL document CHEMBL1137710, “Synthesis and in vitro antitumor activity of new quinoxaline derivatives” (2009)

Legend:
Type in all cases: functional
[1] = test system: HL-60(TB); test: Growth inhibition of human HL-60(TB) cells after 48 hrs by sulforhodamine B assay; settings: HL-60, 48 h
Method in brief: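 Tested only on compounds active in a three-line prescreen, in the NCI 60-human-tumour-cell-line panel over a 5-log dose range. Values come from dose–response curves as log10 molar GI50, the concentration inhibiting 50% net cell growth. Log10 TGI (total growth inhibition) and log10 LC50 (50% net cell death) were derived too. Mean graph midpoints include insensitive lines at the highest concentration tested.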

[2] = test system: SR; test: Growth inhibition of human SR cells after 48 hrs by sulforhodamine B assay
Method in brief: (§1)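 Run in the NCI 60-human-tumour-cell-line panel, tested over a 5-log dose range. Dose–response curves gave three values per cell line, each as a log10 molar concentration: GI50 (50% inhibition of net cell growth), TGI (total inhibition of net growth) and LC50 (50% net cell death). The mean graph midpoint is the arithmetic mean over all lines, with insensitive lines entered at the highest concentration tested.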

[3] = test system: MOLT-4; test: Growth inhibition of human MOLT4 cells after 48 hrs by sulforhodamine B assay; settings: MOLT-4, 48 h
Method in brief: (§2)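 NCI 60-human-tumor-cell-line panel, with compounds tested over a 5-log dose range. Values are taken from dose-response curves as log10 molar concentrations: GI50 is 50% net growth inhibition, TGI is total growth inhibition, and LC50 is 50% net cell death.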

[4] = test system: EKVX; test: Growth inhibition of human EKVX cells after 48 hrs by sulforhodamine B assay; method in brief: as §2
[5] = test system: HOP-92; test: Growth inhibition of human HOP92 cells after 48 hrs by sulforhodamine B assay; settings: HOP-92, 48 h; method in brief: as §2
[6] = test system: NCI-H226; test: Growth inhibition of human NCI-H226 cells after 48 hrs by sulforhodamine B assay; settings: NCI-H226, 48 h; method in brief: as §2
[7] = test system: NCI-H460; test: Growth inhibition of human NCI-H460 cells after 48 hrs by sulforhodamine B assay; settings: NCI-H460, 48 h; method in brief: as §2
[8] = test system: COLO 205; test: Growth inhibition of human COLO205 cells after 48 hrs by sulforhodamine B assay; settings: COLO 205, 48 h; method in brief: as §2
[9] = test system: HT-29; test: Growth inhibition of human HT-29 cells after 48 hrs by sulforhodamine B assay; settings: HT-29, 48 h; method in brief: as §2
[10] = test system: KM12; test: Growth inhibition of human KM12 cells after 48 hrs by sulforhodamine B assay; settings: KM12, 48 h; method in brief: as §2
[11] = test system: SF-539; test: Growth inhibition of human SF539 cells after 48 hrs by sulforhodamine B assay; settings: SF-539, 48 h; method in brief: as §2
[12] = test system: SNB-19; test: Growth inhibition of human SNB19 cells after 48 hrs by sulforhodamine B assay; settings: SNB-19, 48 h; method in brief: as §1
[13] = test system: SNB-75; test: Growth inhibition of human SNB75 cells after 48 hrs by sulforhodamine B assay; settings: SNB-75, 48 h; method in brief: as §1
[14] = test system: UACC-257; test: Growth inhibition of human UACC257 cells after 48 hrs by sulforhodamine B assay; settings: UACC-257, 48 h; method in brief: as §1
[15] = test system: OVCAR-3; test: Growth inhibition of human OVCAR-3 cells after 48 hrs by sulforhodamine B assay; settings: OVCAR-3, 48 h; method in brief: as §2
[16] = test system: OVCAR-5; test: Growth inhibition of human OVCAR5 cells after 48 hrs by sulforhodamine B assay; settings: OVCAR-5, 48 h; method in brief: as §2
[17] = test system: OVCAR-8; test: Growth inhibition of human OVCAR8 cells after 48 hrs by sulforhodamine B assay; settings: OVCAR-8, 48 h; method in brief: as §2
[18] = test system: A498; test: Growth inhibition of human A498 cells after 48 hrs by sulforhodamine B assay; settings: A498, 48 h; method in brief: as §2
[19] = test system: ACHN; test: Growth inhibition of human ACHN cells after 48 hrs by sulforhodamine B assay
[20] = test system: RXF 393; test: Growth inhibition of human RXF393 cells after 48 hrs by sulforhodamine B assay; settings: RXF 393, 48 h; method in brief: as §2
[21] = test system: SN12C; test: Growth inhibition of human SN12C cells after 48 hrs by sulforhodamine B assay; method in brief: as §1
[22] = test system: TK-10; test: Growth inhibition of human TK10 cells after 48 hrs by sulforhodamine B assay; settings: TK-10, 48 h; method in brief: as §1
[23] = test system: PC-3; test: Growth inhibition of human PC3 cells after 48 hrs by sulforhodamine B assay; settings: PC-3, 48 h; method in brief: as §2
[24] = test system: NCI/ADR-RES; test: Growth inhibition of human NCI/ADR-RES cells after 48 hrs by sulforhodamine B assay; method in brief: as §2
[25] = test system: MDA-MB-231; test: Growth inhibition of human MDA-MB-231 cells after 48 hrs by sulforhodamine B assay; settings: MDA-MB-231, 48 h; method in brief: as §2
[26] = Growth inhibition of human Hs 578T cells after 48 hrs by sulforhodamine B assay; method in brief: as §2
[27] = read-out: pLC50 (the source's name) (converted)

## COc1cc(CNc2nc3cc(N)cc(N)c3nc2-c2ccccc2)cc(OC)c1OC
[1]
  GI50: 1.26 µM
  LC50: > 50.1 µM
[1]; read-out: pTGI (converted)
  TGI: > 50.1 µM
[2]
  GI50: 0.891 µM
  LC50 (concentration giving 50% net cell death): > 50.1 µM
[2]; read-out: pTGI (converted)
  TGI: > 50.1 µM
[3]
  GI50: 12.3 µM
  LC50: > 50.1 µM
[3]; read-out: pTGI (converted)
  TGI: > 50.1 µM
[4]
  GI50: 1.95 µM
  LC50 (50% net cell kill): 27.5 µM
[4]; read-out: pTGI (converted)
  TGI: 8.32 µM
[5]
  GI50: 1.2 µM
  LC50 (50% net cell death): > 50.1 µM
[5]; read-out: pTGI (converted)
  TGI: 3.09 µM
[6]
  GI50: 10 µM
  LC50: > 50.1 µM
[6]; read-out: pTGI (converted)
  TGI: 22.4 µM
[7]
  GI50: 1.51 µM
  LC50 (50% net cell kill): > 50.1 µM
[7]; read-out: pTGI (converted)
  TGI: > 50.1 µM
[8]
  GI50: 3.8 µM
  LC50 (50% net cell kill): > 50.1 µM
[8]; read-out: pTGI (converted)
  TGI: > 50.1 µM
[9]
  GI50: 8.71 µM
  LC50: 43.7 µM
[9]; read-out: pTGI (converted)
  TGI: 19.5 µM
[10]
  GI50: 0.479 µM
  LC50 (50% net cell kill): > 50.1 µM
[10]; read-out: pTGI (converted)
  TGI: 10.2 µM
[11]
  GI50: 1.35 µM
  LC50: 26.9 µM
[11]; read-out: pTGI (converted)
  TGI: 7.94 µM
[12]
  GI50: 7.24 µM
  LC50: > 50.1 µM
[12]; read-out: pTGI (converted)
  TGI: 20.9 µM
[13]
  GI50: 0.813 µM
  LC50: > 50.1 µM
[13]; read-out: pTGI (converted)
  TGI: 14.5 µM
[14]
  GI50: 3.47 µM
[14]; [27]
  CC50: 27.5 µM
[14]; read-out: pTGI (converted)
  TGI: 10.7 µM
[15]
  GI50: 1.15 µM
[15]; [27]
  CC50: 18.2 µM
[15]; read-out: pTGI (converted)
  TGI: 3.39 µM
[16]
  GI50: 21.4 µM
[16]; [27]
  CC50: > 50.1 µM
[16]; read-out: pTGI (converted)
  TGI: > 50.1 µM
[17]
  GI50: 6.92 µM
[17]; [27]
  CC50: 31.6 µM
[17]; read-out: pTGI (converted)
  TGI: 14.8 µM
[18]
  GI50: 6.31 µM
[18]; [27]
  CC50: 33.9 µM
[18]; read-out: pTGI (converted)
  TGI: 14.8 µM
[19]
  GI50: 5.37 µM
[19]; [27]
  CC50: 23.4 µM
[19]; read-out: pTGI (converted)
  TGI: 11.2 µM
[20]
  GI50: 7.41 µM
[20]; [27]
  CC50: > 50.1 µM
[20]; read-out: pTGI (converted)
  TGI: 20 µM
[21]
  GI50: 8.71 µM
[21]; [27]
  CC50: 32.4 µM
[21]; read-out: pTGI (converted)
  TGI: 16.6 µM
[22]
  GI50: 6.31 µM
[22]; [27]
  CC50: > 50.1 µM
[22]; read-out: pTGI (converted)
  TGI: 17.8 µM
[23]
  GI50: 2.19 µM
[23]; [27]
  CC50: > 50.1 µM
[23]; read-out: pTGI (converted)
  TGI: > 50.1 µM
[24]
  GI50: 10.2 µM
[24]; [27]
  CC50: 46.8 µM
[24]; read-out: pTGI (converted)
  TGI: 21.9 µM
[25]
  GI50: 7.24 µM
[25]; [27]
  CC50: 31.6 µM
[25]; read-out: pTGI (converted)
  TGI: 15.1 µM
[26]
  GI50: 3.02 µM
[26]; [27]
  CC50: > 50.1 µM
[26]; read-out: pTGI (converted)
  TGI: 33.1 µM
